The clearance is the rate of elimination divided by the concentration. Usually Vd stands for the apparent volume that relates the amount in the body to the concentration in plasma or blood. The low end stands for little distribution into tissue, the high end for wide distribution into tissue. As usually defined, the half-life is the time in which the quantity being followed falls by half. A low value points to fast loss.

Data set [1] is described as follows: In vivo pharmacokinetic study, intravenous emulsion. On the set-up: species or system female Sprague Dawley rats. To be noted: rat. In outline: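 Female Sprague Dawley rats (248–276 g; n = 6/group) received a tail-vein dose molar equivalent to 5 mg aripiprazole/kg. Vehicle: submicron emulsion (20% w/w MCT oil, 1.2% lecithin, 2% glycerol, water; 1 mg aripiprazole-equivalent/mL). K-EDTA blood was sampled at 5, 15, 30 min and 1–24 h. Acidified-acetonitrile plasma extracts with d8 internal standard were analysed by positive-ESI MRM. Two-compartment fit; trapezoidal AUC extrapolated to infinity; mean ± SEM.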

The conditions of data set [2]: cited from earlier work.
For data set [3] the following is noted: ref 41 (Scifinder); cited from earlier work.
The mark [4] stands for this setting: female, Sprague Dawley, plasma, iv, 5 mg/kg.

Values after ≈ are worked out from the molar mass of the structure shown.

With `O=C1CCc2ccc(OCCCCN3CCN(c4cccc(Cl)c4Cl)CC3)cc2N1` [aripiprazole], the clearance in data set [1] (female, Sprague Dawley, plasma, iv, 5 mg aripiprazole/kg (molar equivalent)) was 22.8 mL/min/kg. In data set [1] (setting [4]), this compound gave a Vd of 8.16 ± 0.75 L/kg and a half-life of roughly 4.2 h. In data set [1] (i.v., molar equivalent to 5 mg aripiprazole/kg, n = 6, mean ± SEM), the “AUC0?8” value is given as 8176 ± 2647 nmol?h/L. Also, the solubility in water in data set [2] is given as 9 µM (≈ 4.04 µg/mL).

On to `O=C1CCc2ccccc2N1` [3,4-dihydro-2(1H)-quinolinone], for which the “Estimated pKa” value in data set [3] is reported as 14.6.

The values above are taken from PMC4050360 (Results in Pharma Sciences, 2014).
